A selection: hits, their analogues and other compounds. The true share with any hit is near 2.3%.
OXTR agonist – human OXTR agonists, primary screen, fluorescence, CHO-OTR cells, Fluo-8 calcium | Oxytocin receptor (Homo sapiens), P30559 | Fluo-8 calcium fluorescence; normalized: DMSO 0%, oxytocin 100% | activation, % at 3 µM | 0.32% of 320,000 active | AID 2435, 2010;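 active = activation above the mean of all tested compounds plus 3 SD, cutoff set per screening run, cut at about 20% in these data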;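 also: peak over basal fluorescence ratio from a 100 s FLIPR kinetic read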
OXTR potentiator – human OXTR potentiators, primary screen, fluorescence, CHO-OTR cells, Fluo-8 calcium; Fluo-8 calcium fluorescence, potentiator mode; 0% = oxytocin EC15, 100% = EC100; Oxytocin receptor (Homo sapiens), P30559; activation, % at 3 µM; 0.061% of 320,000 active; AID 2445, 2010;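 active = activation above that plate's cutoff, the mean activation of tested compounds plus 3 SD, cut at about 6.6% in these data, passing the limit was not always enough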
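assay system = CHO-OTR cells, human receptor | schedule = compound 6 min at room temperature before oxytocin, 100 s read | detection = Fluo-8 intracellular calcium fluorescence, ex 470-495, em 515-575 nm | evaluation = normalized max/min fluorescence ratio, % activation | control set = EC15 oxytocin alone as 0%, 75 nM oxytocin (EC100) as 100%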
TAAR1 agonist – human TAAR1 agonists, primary screen, Fluo-8 calcium fluorescence, CHO RD-HGA16 cells; vehicle wells 0%, saturating PEA agonist 100%; activation, % at 3 µM; 0.99% of 360,000 active; AID 624467, 2012;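 active = activation above the mean activation of all test compounds in the run plus 3 SD, cut at about 38% in these data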
Target sequence (Q96RJ0 whole entry, looked up): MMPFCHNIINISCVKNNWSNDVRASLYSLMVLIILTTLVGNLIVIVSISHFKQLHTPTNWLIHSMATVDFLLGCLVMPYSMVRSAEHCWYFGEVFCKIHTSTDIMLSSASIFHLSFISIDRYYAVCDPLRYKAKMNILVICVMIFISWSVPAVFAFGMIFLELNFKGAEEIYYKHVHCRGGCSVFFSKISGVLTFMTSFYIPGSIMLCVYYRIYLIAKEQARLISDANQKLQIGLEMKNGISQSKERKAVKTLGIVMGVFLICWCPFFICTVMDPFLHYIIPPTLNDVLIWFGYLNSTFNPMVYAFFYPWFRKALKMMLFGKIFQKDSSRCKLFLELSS
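test system = CHO RD-HGA16 cells carrying human TAAR1 plus Gα16 | schedule = 17-24 h seeding, 75 min 37 °C dye, 30 min RT | compound dosing = 3 µM single concentration | control set = DMSO and PEA EC100 | replicates = n 1 | signal = Fluo-8 fluorescence, 5 s baseline then 140 s kinetic read | measure = percent activation vs PEA EC100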
V1R ag counter – agonists of human V1a receptor, primary screen, counter-screen for OXTR agonist project, fluorescence, CHO-V1R cells; activation, % at 3 µM; Vasopressin V1a receptor (Homo sapiens), P37288; 0.25% of 320,000 active; Fluo-8 calcium fluorescence, agonist mode; 0% DMSO, 100% 3 nM vasopressin;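 active = activation above the mean activation of all tested compounds plus 3 SD, per screening run, cut at about 20% in these data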;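 also: signal is peak over basal fluorescence ratio across a 100 second FLIPR read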
TAAR1 antagonist – human TAAR1 antagonists, primary screen, Fluo-8 calcium fluorescence, CHO RD-HGA16 cells. AID 624466, 2012. 1.5% of 360,000 active. Trace amine-associated receptor 1 (Homo sapiens), Q96RJ0. inhibition, % at 3 µM. antagonist;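 active = inhibition above a per-plate cutoff, the mean inhibition of test compounds on that plate plus 3 SD, cut at about 49% in these data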
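System: CHO RD-HGA16 cells bearing hTAAR1. Reagent: EC80 β-phenethylamine stimulus. Schedule: seeding 17-24 h prior, 75-min 37 °C, 30-min RT dye loading. Signal: Fluo-8 intracellular calcium dye fluorescence, real-time kinetic reads. Read-out: % inhibition from peak post-agonist over basal fluorescence ratio. Benchmarks: vehicle wells and EC80 agonist wells. Replicates: n of 1.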
Hits are given with their value; – = inactive; · = no result shown.

SMILES	OXTR agonist	OXTR potentiator	TAAR1 agonist	V1R ag counter	TAAR1 antagonist
Cc1cc(C)c(OCCCNCc2ccccc2)c(Br)c1	–	–	–	–	–
Cc1c(NC(=O)c2cc(-c3cccs3)nc3ccccc23)c(=O)n(-c2ccccc2)n1C	–	–	–	–	–
COC(=O)C(Cc1ccc(OC(=O)c2ccccc2C)cc1)N1Cc2ccccc2C1=O (stereo not drawn)	–	–	–	–	52
CC1CCN(C(C)C(=O)Nc2ccc(S(=O)(=O)N3CCCC3)cc2)CC1 (stereo not drawn)	–	–	–	–	–
O=C(Nc1cccc(-n2cnnn2)c1)c1cccc(Cl)c1	–	–	–	–	–
C=CC[C@@H](CC(=O)N(CCO)Cc1ccccc1)C(=O)N[C@@H](COC(=O)[C@H](CC=C)CC(=O)OC(C)(C)C)Cc1c[nH]c2ccccc12	–	–	–	–	–
O=c1c2cc(F)ccc2sn1-c1ccccc1	–	–	60.1	–	57.3
Cc1csc(SCC(=O)NC(=O)C2CCCCC2)n1	–	–	–	–	–
COc1ccc(-c2coc3c(C(=O)NCc4ccc(OC)c(OC)c4)cccc23)c(C)c1	·	·	–	·	56
CCOC(=O)C(=O)NN=C(c1ccccc1)c1ccccc1	–	–	–	–	–
Cc1ccc(C(=O)Nc2ccc(Oc3cccc(C(F)(F)F)c3)nc2)cc1	–	–	40	–	–
Cc1ccccc1NC(=O)CN1C(=O)N/C(=C\c2ccc(N3CCOCC3)c(F)c2)C1=O	–	9.9	–	–	–
CC(=O)Nc1cccc(NC(=O)/C=C/c2ccc(S(=O)(=O)N3CCOCC3)cc2)c1	–	–	–	–	–
COCCn1c(C)cc(C(=O)CSc2nc3ccccc3c(=O)[nH]2)c1C	–	–	–	–	–
N#Cc1c(-c2ccccc2)nc(-c2ccccc2)nc1N1CCOCC1	–	–	40.7	–	–
CCN=C1SC(CC(=O)Nc2ccc3c(c2)OCO3)C(=O)N1CC (stereo not drawn)	–	–	–	–	59
COCCNc1ncnc2c1ncn2[C@H]1CN(Cc2ccc(Cl)cc2)C[C@@H](CO)O1	·	·	–	·	–
Cc1cnc(CNC(=O)c2csc([C@@H]3C[C@H](O)[C@@H](CO)O3)n2)cn1	·	·	–	·	–
COC(=O)c1ccc(N)c2c(N)ccc(C(=O)OC)c12	·	·	–	·	–
CCOc1ccccc1N(CC(=O)Nc1ccc(S(=O)(=O)N2CCCC2)cc1)S(C)(=O)=O	–	–	–	–	–
COC(=O)CNC(=O)CN(c1ccc(OC)cc1OC)S(=O)(=O)c1ccccc1	–	–	–	–	–
O=C(c1cn(-c2ccccc2)nc1-c1cccs1)N1CCN(c2ccccn2)CC1	–	–	–	–	49.0
Cc1ccc(C)c(OCC(=O)N/N=C/c2c(C)nn(-c3ccccc3)c2Cl)c1	–	–	–	–	53.2
Cc1cc(NC(=O)NC(=O)c2ccccc2NC(=O)C(C)N)ccc1Oc1ncc(Br)cn1 (stereo not drawn)	·	·	43	·	–
O=C(Nc1ccc(N2CCOCC2)cc1)Nc1ccc2nc(-c3ccco3)c(-c3ccco3)nc2c1	–	–	–	–	49
SMILES	OXTR agonist	OXTR potentiator	TAAR1 agonist	V1R ag counter	TAAR1 antagonist
O=C(Nc1ccccc1N1CCOCC1)C1(c2ccc(Cl)cc2)CCC1	–	–	41.1	–	–
COc1cc(/C=C(\C#N)C(=O)c2c[nH]c3ccccc23)cc(OC)c1O	–	–	40.6	–	–
C=C1C(=O)C=C2CN(C(=O)c3ccccc3)[C@@](Cc3ccc(F)cc3)(C(=O)OC)[C@@H]12	69	–	·	81	·
C[C@@H]1ON(C)[C@H]2C[C@H]3c4cc(-c5cccc(Cl)c5)ccc4CCN3C[C@@H]12	·	·	–	·	–
C=CCn1c(CSCc2ccc(C)cc2)nnc1SCC(=O)NCc1ccccc1	–	–	–	–	50
COc1cc(/C=C(\C#N)c2nc3ccccc3n2C)cc(OC)c1O	25.7	–	–	28.6	–
Cc1cc(=O)oc2c3c(cc(OCC(=O)NCc4ccncc4)c12)OC(C)(C)CC3	–	–	–	–	–
COc1ccccc1CN1CCNC(=O)C1CC(=O)O (stereo not drawn)	–	–	–	–	–
COc1ccc(-c2noc(CCC(=O)N3CCN(c4cccc(OC)c4)CC3)n2)cc1	·	·	–	·	53
O=C1NC[C@H](CCCCN2C[C@H](Cc3ccc(O)cc3)N(CCC3CCCCC3)C(=O)C2=O)N(CC2CCCCC2)C1=O	·	·	–	·	–
COc1cccc(NC(=O)CN(C)C(=O)c2cn(-c3ccccc3)nc2-c2cccs2)c1	–	–	–	–	60.9
Cc1ccc(C2=CC(=O)CC(C)(C)C2=O)cc1	·	·	–	·	–
CCOP(=O)(c1ccccc1)c1nc(-c2ccccc2C)oc1N1CCCCC1 (stereo not drawn)	–	–	60	–	–
COc1cc(CCN(C(=O)c2cc3ccccc3[nH]2)C(C)c2nc3ccccc3[nH]2)cc(OC)c1 (stereo not drawn)	·	·	–	·	65
COc1ccc(-c2csc(NC(=O)c3cccc(N4C(=O)CCC4=O)c3)n2)cc1C	–	–	–	–	48.9
O=C(Nc1ccc(Cl)c(Cl)c1)C1=Cc2ccccc2OC1	–	–	–	–	60
Cc1ccc2c(c1)N(CCC(=O)NCC1COc3ccccc3O1)C(=O)CO2 (stereo not drawn)	–	–	–	–	–
CN(C)c1nc(OCCOC(=O)c2ccccc2)nc(N(C)C)n1	–	–	39	–	–
Cc1ccccc1OCC(=O)Nc1ccc(C)c(S(=O)(=O)N2CCCCCC2)c1	–	–	–	–	49
COCC(=O)n1nc(-c2ccccc2)nc1NCc1ccc(N(C)C)cc1	–	–	–	–	–
O=C(/C=C/c1ccccc1Cl)OCC(=O)N1CCc2ccccc21	·	·	–	·	–
CCOC(=O)CSc1nnc(CNc2ccc(Cl)cc2)n1-c1ccccc1	–	–	–	–	51.8
Cc1cc(N2C(=O)C(O)=C(C(=O)c3ccc(C)o3)C2c2ccc([N+](=O)[O-])cc2)no1 (stereo not drawn)	–	–	–	–	–
COc1ccc(NC(=O)CN(C)C(=O)c2cc(-c3ccncc3)nc3ccccc23)cc1	–	–	–	–	52
O=C(O)C1C2CCC(C2)C1C(=O)Nc1cc(F)ccc1F (stereo not drawn)	–	–	–	–	–
O=c1c2ccccc2nc(/C=C/c2c[nH]c3ccccc23)n1-c1ccc([N+](=O)[O-])cc1	–	–	–	–	–
O=[N+]([O-])c1ccc(Cl)c(NC2=NCCCCC2)c1	–	–	–	–	–
COc1ccc(C(=O)Nc2cccc(/C(C)=N\NC(=O)c3ccoc3C)c2)cc1OC	·	·	–	·	49

Source: PubChem (The Scripps Research Institute Molecular Screening Center)
